Measured values published in ChEMBL document CHEMBL1156129, “Synthesis, structure-activity relationships, and characterization of novel nonsteroidal and selective androgen receptor modulators” (J Med Chem, 2009).

Columns and labels:
[1] = Plasma concentration in Sprague-Dawley rat at 1 mg/kg, iv after 30 mins; assay type: ADME, organism-based; set-up: dose 1 mg/kg, route intravenous
[2] = Plasma concentration in Beagle dog at 1 mg/kg, iv after 24 hrs; assay type: ADME, organism-based, Canis lupus familiaris; set-up: dose 1 mg/kg, route intravenous
[3] = Agonist activity at androgen receptor LBD T877A mutant in mouse NIH3T3 cells transiently transfected with beta-galactosidase reporter gene assessed as cellular transformation by R-SAT assay; assay type: functional, cell-based
How it was run: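 AR expression vector transiently co-transfected (Polyfect) with β-galactosidase and coactivators SRC1, DRIP205 and GRIP1 into NIH-3T3 fibroblasts at 60-70% confluency. ONPG substrate added, absorbance read at 420 nm. EC50 from a hyperbolic fit. Mean ± SEM of three or more independent experiments.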

[4] = Plasma concentration in Sprague-Dawley rat at 1 mg/kg, iv after 120 mins; assay type: ADME, organism-based; set-up: dose 1 mg/kg, route intravenous
[5] = Plasma concentration in Sprague-Dawley rat at 10 mg/kg, po after 120 mins; assay type: ADME, organism-based; set-up: dose 10 mg/kg, route oral
[6] = Plasma concentration in Sprague-Dawley rat at 1 mg/kg, iv after 1 min; assay type: ADME, organism-based; set-up: dose 1 mg/kg, route intravenous
[7] = AUC (0 to infinity) in Beagle […] at 10 mg/kg, po; assay type: ADME, organism-based, Canis lupus familiaris; set-up: time infinity, dose 10 mg/kg, route oral; details: plasma
[8] = Half life in Beagle dog at 1 mg/kg, iv; assay type: ADME, organism-based, Canis lupus familiaris; set-up: dose 1 mg/kg, route intravenous; details: in vivo
[9] = Plasma concentration in Sprague-Dawley rat at 10 mg/kg, po after 240 mins; assay type: ADME, organism-based; set-up: dose 10 mg/kg, route oral
[10] = Oral bioavailability in Beagle […] at 10 mg/kg, po; assay type: ADME, organism-based, Canis lupus familiaris; details: in vivo
[11] = Clearance in Beagle dog at 1 mg/kg, iv; assay type: ADME, organism-based, Canis lupus familiaris; set-up: dose 1 mg/kg, route intravenous; details: in vivo
[12] = Plasma concentration in Sprague-Dawley rat at 1 mg/kg, iv after 240 mins; assay type: ADME, organism-based; set-up: dose 1 mg/kg, route intravenous
Rattus norvegicus [13] = test: Androgenic effect in castrated rat prostate assessed as reversal at 0.3 to 3 mg/kg/day sc using osmotic pump after 14 days; assay type: functional, Prostate gland; details: route subcutaneous
How it was run: (§1)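 Orchiectomized male rats received compound by subcutaneous osmotic pump for 14 days at 0.1-3 (mg/kg)/day. […] Levator ani and ventral prostate were weighed after 2 weeks and compared with sham-operated vehicle-treated controls, expressed as reversal of ORX-induced atrophy.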

[14] = Plasma concentration in Sprague-Dawley rat at 1 mg/kg, iv after 360 mins; assay type: ADME, organism-based; set-up: dose 1 mg/kg, route intravenous
[15] = Oral bioavailability in dog; assay type: ADME, organism-based, Canis lupus familiaris; details: in vivo
[16] = Plasma concentration in Beagle dog at 10 mg/kg, po after 0.5 hrs; assay type: ADME, organism-based, Canis lupus familiaris; set-up: dose 10 mg/kg, route oral
[17] = Binding affinity to androgen receptor LBD T877A mutant in hamster DDT cells by scintillation counting; assay type: cell-based, Cricetinae
[18] = Oral bioavailability in Sprague-Dawley rat at 10 mg/kg, po; assay type: ADME, organism-based; details: in vivo
[19] = Cmax in Sprague-Dawley rat at 1 mg/kg, iv; assay type: ADME, organism-based; set-up: dose 1 mg/kg, route intravenous; details: in vivo
[20] = Plasma concentration in Beagle dog at 1 mg/kg, iv after 2 hrs; assay type: ADME, organism-based, Canis lupus familiaris; set-up: dose 1 mg/kg, route intravenous
[21] = Plasma concentration in Beagle dog at 10 mg/kg, po after 2 hrs; assay type: ADME, organism-based, Canis lupus familiaris; set-up: dose 10 mg/kg, route oral
[22] = Plasma concentration in Sprague-Dawley rat at 1 mg/kg, iv after 480 mins; assay type: ADME, organism-based; set-up: dose 1 mg/kg, route intravenous
[23] = Plasma concentration in Beagle dog at 1 mg/kg, iv after 0.5 hrs; assay type: ADME, organism-based, Canis lupus familiaris; set-up: dose 1 mg/kg, route intravenous
[24] = Cmax in Beagle dog at 10 mg/kg, po; assay type: ADME, organism-based, Canis lupus familiaris; set-up: dose 10 mg/kg, route oral; details: in vivo
[25] = Plasma concentration in Beagle dog at 1 mg/kg, iv after 6 hrs; assay type: ADME, organism-based, Canis lupus familiaris; set-up: dose 1 mg/kg, route intravenous
[26] = Plasma concentration in Beagle dog at 1 mg/kg, iv after 0.25 hrs; assay type: ADME, organism-based, Canis lupus familiaris; set-up: dose 1 mg/kg, route intravenous
[27] = Plasma concentration in Beagle dog at 10 mg/kg, po after 0.25 hrs; assay type: ADME, organism-based, Canis lupus familiaris; set-up: dose 10 mg/kg, route oral
[28] = Plasma concentration in Beagle dog at 1 mg/kg, iv after 0.08 hrs; assay type: ADME, organism-based, Canis lupus familiaris; set-up: dose 1 mg/kg, route intravenous
[29] = Clearance in Sprague-Dawley rat at 1 mg/kg, iv; assay type: ADME, organism-based; set-up: dose 1 mg/kg, route intravenous; details: in vivo
[30] = Plasma concentration in Beagle dog at 10 mg/kg, po after 24 hrs; assay type: ADME, organism-based, Canis lupus familiaris; set-up: dose 10 mg/kg, route oral
[31] = Oral bioavailability in rat; assay type: ADME, organism-based; details: in vivo
[32] = Plasma concentration in Beagle dog at 10 mg/kg, po after 8 hrs; assay type: ADME, organism-based, Canis lupus familiaris; set-up: dose 10 mg/kg, route oral
Rattus norvegicus [33] = test: Anabolic effect in castrated rat levator ani muscle assessed as reversal of ORX-induced atrophy at 1 mg/kg/day sc using osmotic pump after 14 days; assay type: functional; details: route subcutaneous; how it was run: as §1
[34] = AUC (8 hrs) in Sprague-Dawley rat at 1 mg/kg, iv; assay type: ADME, organism-based; set-up: time < 8 hr, dose 1 mg/kg, route intravenous; details: plasma
[35] = Plasma concentration in Sprague-Dawley rat at 1 mg/kg, iv after 60 mins; assay type: ADME, organism-based; set-up: dose 1 mg/kg, route intravenous
[36] = AUC (0 to infinity) in Beagle dog at 1 mg/kg, iv; assay type: ADME, organism-based, Canis lupus familiaris; set-up: dose 1 mg/kg, route intravenous, time infinity; details: plasma
[37] = Plasma concentration in Sprague-Dawley rat at 10 mg/kg, po after 480 mins; assay type: ADME, organism-based; set-up: dose 10 mg/kg, route oral
[38] = Plasma concentration in Sprague-Dawley rat at 10 mg/kg, po after 30 mins; assay type: ADME, organism-based; set-up: dose 10 mg/kg, route oral
[39] = Plasma concentration in Beagle dog at 10 mg/kg, po after 6 hrs; assay type: ADME, organism-based, Canis lupus familiaris; set-up: dose 10 mg/kg, route oral
[40] = Plasma concentration in Beagle dog at 1 mg/kg, iv after 1 hrs; assay type: ADME, organism-based, Canis lupus familiaris; set-up: dose 1 mg/kg, route intravenous
[41] = Plasma concentration in Sprague-Dawley rat at 10 mg/kg, po after 60 mins; assay type: ADME, organism-based; set-up: dose 10 mg/kg, route oral
[42] = Plasma concentration in Beagle dog at 10 mg/kg, po after 4 hrs; assay type: ADME, organism-based, Canis lupus familiaris; set-up: dose 10 mg/kg, route oral

Compound `Cc1c(N2[C@@H]3CC[C@H]2C[C@@](C)(O)C3)ccc(C#N)c1Cl` has a concentration at 0.5 h [1] of 234 ng/mL, a concentration at 24 h [2] of 0.3 ng/mL and an EC50 [3] of 0.398 nM. The concentration at 2 h [4] was 74.3 ng/mL, the concentration at 2 h [5] was 238 ng/mL and the concentration at 1 min [6] was 824 ng/mL. The AUC(0-inf) [7] was 2210 ng·h/mL, the half-life [8] was 2.1 h and the concentration at 4 h [9] was 353 ng/mL. The bioavailability [10] was 56%, the clearance [11] was 42 mL/min/kg and the concentration at 4 h [12] was 45.4 ng/mL. The Activity (Rattus norvegicus [13]) was 21%, the concentration at 6 h [14] was 23.5 ng/mL and the bioavailability [15] was 56%. The concentration at 0.5 h [16] was 592 ng/mL, the pKi [17] was 5.5 and the bioavailability [18] was 38%. It also gave a Cmax [19] of 882 ng/mL, a concentration at 2 h [20] of 49.5 ng/mL and a concentration at 2 h [21] of 270 ng/mL. It also gave a concentration at 8 h [22] of 14.9 ng/mL, a concentration at 0.5 h [23] of 190 ng/mL and a Cmax [24] of 835 ng/mL. The concentration at 6 h [25] was 9.5 ng/mL, the concentration at 0.25 h [26] was 231 ng/mL and the concentration at 0.25 h [27] was 835 ng/mL. It also gave a concentration at 0.08 h [28] of 357 ng/mL, a clearance [29] of 24.4 mL/min/kg and a concentration at 24 h [30] of 3.2 ng/mL. It also gave a bioavailability [31] of 38%, a concentration at 8 h [32] of 60.6 ng/mL and an Activity (Rattus norvegicus [33]) of 67%. The AUC at 8 h [34] was 631 ng·h/mL, the concentration at 1 h [35] was 137 ng/mL and the AUC(0-inf) [36] was 394 ng·h/mL. The concentration at 8 h [37] was 253 ng/mL, the concentration at 0.5 h [38] was 314 ng/mL and the concentration at 6 h [39] was 104 ng/mL. The concentration at 1 h [40] was 89.3 ng/mL, the concentration at 1 h [41] was 263 ng/mL and the concentration at 4 h [42] was 159 ng/mL.
